For one test, the system named is MCF7. Put plainly: Inhibitory concentration of the compound was determined against MCF-7 cell line. Format: functional, cell-based. The conditions noted are these: Homo sapiens.
A further test has as its system HEp-2. Put plainly: Inhibitory concentration of the compound was determined against Hep2 cell line. In kind it is functional, cell-based. To be noted: Homo sapiens.
A further test has as its system MOLT-4. The test is described as follows: Inhibitory concentration of the compound was determined against Molt 4/C8 cell line. Format: functional, cell-based. To be noted: Homo sapiens.
Test [1] concerns Cell line. The test is described as follows: Minimum cytotoxic concentration that causes a microscopically detectable alteration of cell morphology. Format: functional. To be noted: Homo sapiens.
The test system of test [2] is L1210. The test is described as follows: Inhibitory concentration of the compound was determined against L1210 cell line. Format: functional, cell-based. To be noted: Mus musculus.
In test [3] the test system is HeLa. Put plainly: Inhibitory concentration of the compound was determined against HeLa cell line. To be noted: Homo sapiens. In kind it is functional, cell-based.
The subject of the next test is MIA PaCa-2. Put plainly: Inhibitory concentration of the compound was determined against MiaPaCa2 cell line. The conditions noted are these: Homo sapiens. In kind it is functional, cell-based.
Test [4] concerns CCRF-CEM. Put plainly: Inhibitory concentration of the compound was determined againstCEM cell line. To be noted: Homo sapiens. Format: functional, cell-based.
Test [5] relates to Cytomegalovirus. The test is described as follows: Effective concentration against Davis strain of CMV virus expressed in HEL cells. Format: functional, organism-based. To be noted: Human betaherpesvirus 5, HEL. The essentials:
(§1)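 Human embryonic lung (HEL) cell cultures infected with cytomegalovirus at 100 plaque forming units. EC50 is the concentration that cuts plaque formation by 50%, given in µg/mL.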

Test [6] has as its system Cytomegalovirus. The test is described as follows: Effective concentration against AD-169 strain of CMV virus expressed in HEL cells. In kind it is functional, organism-based. The conditions noted are these: Human betaherpesvirus 5, HEL. Summed up: as §1
The subject of a further test is SW-620. The test is described as follows: Inhibitory concentration of the compound was determined against SW6 20 cell line. Format: functional, cell-based. To be noted: Homo sapiens.
Test [7] can be described thus: Inhibitory concentration of the compound was determined against W138 cell line. In kind it is functional, cell-based, Homo sapiens. The essentials:
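Cytostatic test on human normal fibroblasts, run in the same panel as the malignant tumour lines L1210, Molt4/C8, CEM, SW620, Hep2, MiaPaCa2, MCF7 and HeLa. The value is reported as an IC50.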

Test [8] has as its system Cell line. Put plainly: Cytotoxic concentration required to reduce cell growth by 50%. In kind it is functional. To be noted: Homo sapiens. The essentials: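 Growth of HEL cells was measured. CC50 is the concentration that reduces cell growth by 50%, given in µg/mL.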
In test [9] the test system is CCRF-CEM. Put plainly: Inhibitory concentration was determined against CEM cell line. In kind it is functional, cell-based. The conditions noted are these: Homo sapiens.
Test [10] concerns HeLa. The test is described as follows: Inhibitory concentration of the compound was determined againstHeLa cell line. In kind it is functional, cell-based. To be noted: Homo sapiens.
The test system of test [11] is CCRF-CEM. Put plainly: Inhibitory concentration ofthecompound was determined against CEM cell line. In kind it is functional, cell-based. The conditions noted are these: Homo sapiens.
Test [12] concerns L1210. Put plainly: Inhibitory concentration against L1210 cell line. In kind it is functional, cell-based. To be noted: Mus musculus.

Each structure is given as a SMILES string. pIC50: −log10 of the molar value. ≈ marks a conversion by molar mass, not a printed value.

The pIC50 is the IC50 on a negative log10 scale, so that one unit is a factor of ten. A lower pIC50 goes with a large IC50. Usually EC50 stands for the concentration that produces a half-maximal response. For orientation: CC50 means the concentration at which the toxic effect on the cells reaches its halfway point.

On to `O=C(CC1CCCCC1)N(O)c1ccccc1`, for which the pIC50 was under 4.00 in the test on MCF7; under 4.00 in the test on HEp-2; 4.39 in the test with MOLT-4; 4.57 in the test with L1210 [2]; 4.52 with HeLa [3]; 4.40 with MIA PaCa-2. Besides, the pIC50 with CCRF-CEM [4] is 4.40; in the test on SW-620, 4.70; in test [7] it was 4.15. In the test with Cell line [1], this compound gave an MCC of 100 µg/mL. Besides, the EC50 in the test with Cytomegalovirus [5] and with Cytomegalovirus [6] was 8 µg/mL (≈ 34.3 µM) each time. In addition, in the test on Cell line [8], the CC50 is over 200 µg/mL.

Turning to `O=C(N(O)c1ccc(Cl)cc1)C12CC3CC(CC(C3)C1)C2`, the pIC50 is under 4.00 with MCF7; under 4.00 in the test on HEp-2; at most 3.30 in the test with MOLT-4; 3.54 in the test on L1210 [2]; under 4.00 in the test with HeLa [3]; under 4.00 in the test on MIA PaCa-2. Moreover, the pIC50 in the test with CCRF-CEM [4] is under 3.30; in the test with SW-620, under 4.00; in [7], under 4.00. The same compound registered an MCC in the test with Cell line [1] of 100 µg/mL. The figures for the EC50 in the test with Cytomegalovirus [5] and in the test with Cytomegalovirus [6] were 7 µg/mL (≈ 22.9 µM) and 13 µg/mL (≈ 42.5 µM), respectively. The same compound returned a CC50 in the test on Cell line [8] of over 50 µg/mL.

Take `O=C(CCC1CCCC1)N(O)c1ccc(Cl)cc1`: the pIC50 in the test with MCF7 was 5.00; in the test on HEp-2, 4.70; in the test on CCRF-CEM [9] it was 4.43; in the test on MOLT-4, 4.55; with L1210 [2], 4.42; in the test on MIA PaCa-2, 5.15. Further, the pIC50 in the test on SW-620 was 5.00; in test [7] it was 5.00; in the test with HeLa [10] it was 4.52. The MCC with Cell line [1] is 100 µg/mL. In addition, the EC50 in the test on Cytomegalovirus [5] turned out to be 8 µg/mL (≈ 29.9 µM); with Cytomegalovirus [6], 10 µg/mL (≈ 37.3 µM). Besides, the CC50 in the test with Cell line [8] stood at 20 µg/mL (≈ 74.7 µM).

Turning to `O=C(C1CCCCC1)N(O)c1ccc(Cl)cc1`, the pIC50 in the test on MCF7 was 4.10; with HEp-2, 4.40; with MOLT-4, 4.72; in the test with L1210 [2], 4.80; in the test with MIA PaCa-2, 4.70; with SW-620, 5.00. Besides, the pIC50 in test [7] was 4.00; with HeLa [10], 4.52; in the test with CCRF-CEM [11], 4.77. Further, the MCC in the test with Cell line [1] is at least 20 µg/mL. The EC50 in the test on Cytomegalovirus [5] amounted to 8.9 µg/mL (≈ 35.1 µM); in the test on Cytomegalovirus [6] it was 7.3 µg/mL (≈ 28.8 µM). For the same compound, the CC50 with Cell line [8] was 28 µg/mL (≈ 110 µM).

For `O=C(CC1CCCCC1)N(O)c1ccc(Cl)cc1`, the pIC50 was 5.00 with MCF7; 5.05 in the test with HEp-2; 4.48 in the test with MOLT-4; 4.59 with L1210 [2]; 5.10 in the test with MIA PaCa-2; 4.80 in the test on CCRF-CEM [4]. The pIC50 with SW-620 is 5.05; in test [7] it was 4.30; with HeLa [10], 4.52. For the same compound, the MCC in the test on Cell line [1] was found to be 50 µg/mL. The EC50 in the test on Cytomegalovirus [5] stood at 6.2 µg/mL (≈ 23.2 µM); with Cytomegalovirus [6] it was 7.3 µg/mL (≈ 27.3 µM). In the test with Cell line [8], the CC50 stood at 129 µg/mL (≈ 482 µM).

With `O=C(CCC1CCCCC1)N(O)c1ccc(Cl)cc1`, the pIC50 was 4.70 with MCF7; 4.52 in the test with HEp-2; 4.62 in the test on MOLT-4; 4.68 in the test with L1210 [2]; 5.00 in the test on MIA PaCa-2; 4.44 in the test on CCRF-CEM [4]. Moreover, the pIC50 in the test with SW-620 was 4.70; in [7] it was 4.52; in the test on HeLa [10] it was 4.52. The compound further gave an MCC in the test on Cell line [1] of at least 4 µg/mL. Moreover, the EC50 with Cytomegalovirus [5] was found to be 0.8 µg/mL (≈ 2.84 µM); with Cytomegalovirus [6] it was 1.5 µg/mL (≈ 5.32 µM). This compound displayed a CC50 in the test on Cell line [8] of 4.7 µg/mL (≈ 16.7 µM).

For the compound `O=C(C1CC1)N(O)c1ccc(Cl)cc1`, the pIC50 in the test on MCF7 is under 4.00; in the test on HEp-2, under 4.00; with L1210 [12] it was 4.66; in the test with MOLT-4 it was 4.62; in the test with MIA PaCa-2 it was under 4.00; in the test on CCRF-CEM [4] it was 4.60. In addition, the results for the pIC50 (with SW-620; in [7]; in the test on HeLa [10]) were 4.22, under 4.00 and under 4.10, respectively. The MCC in the test with Cell line [1] amounted to 100 µg/mL. Moreover, the EC50 in the test with Cytomegalovirus [5] and in the test on Cytomegalovirus [6] was over 20 µg/mL in each case. Besides, the CC50 in the test on Cell line [8] is 37 µg/mL (≈ 175 µM).

`Nc1ccn(C[C@@H](CO)OCP(=O)(O)O)c(=O)n1.O.O` [CIDOFOVIR] gave an MCC in the test on Cell line [1] of at least 400 µg/mL. In addition, the EC50 with Cytomegalovirus [5] was determined as 0.29 µg/mL; in the test on Cytomegalovirus [6], 0.18 µg/mL. Moreover, in the test on Cell line [8], the CC50 came out at 24 µg/mL.

In turn, `Nc1nc2c(ncn2COC(CO)CO)c(=O)[nH]1` [GANCICLOVIR] gave an MCC in the test on Cell line [1] of at least 400 µg/mL. Also, the EC50 in the test on Cytomegalovirus [5] and in the test with Cytomegalovirus [6] was 0.37 µg/mL (≈ 1.45 µM) in each case.

Source of the values: ChEMBL document CHEMBL1145184, “Synthesis, X-ray crystal structure study, and cytostatic and antiviral evaluation of the novel cycloalkyl-N-aryl-hydroxamic acids” (J Med Chem, 2005).
